Calls of active or inactive are those of the source. No cut-off for these calls is given here.
Experiments:
PC-3 = assay: Antiproliferative activity against human PC3 cells after 48 hrs by SRB assay; format: functional
Summary of the method: (§1)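 Cells seeded in medium with 5% FBS; after 24 h a T0 set fixed with 10% TCA. Compound or vehicle (0.1% DMSO) added for 48 h, then fixed with 10% TCA, stained with 0.4% SRB in 1% acetic acid, bound dye solubilized in 10 mM Trizma base, absorbance at 515 nm. GI50 = concentration halving net protein increase versus control, from [1−(Tx−T0)/(C−T0)]×100%.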

[1] = Antiproliferative activity against human Hep3B cells after 48 hrs by SRB assay; format: functional, Hep 3B2; summary of the method: as §1
Histone deacetylase = assay: Inhibition of HDAC from human HeLa nuclear extract using Boc-Lys(Ac)-AMC as substrate incubated 30 mins before substrate addition measured after 30 mins post substrate addition by fluorescence assay; format: protein assay
A549 = assay: Antiproliferative activity against human A549 cells after 48 hrs by SRB assay; format: functional; summary of the method: as §1
Histone deacetylase 4 = Histone deacetylase 4 (Homo sapiens, UniProt P56524); assay: Inhibition of HDAC4 using Boc-Lys(TFA)-AMC as substrate incubated 30 mins before substrate addition measured after 30 mins post substrate addition by fluorescence assay
[2] = target: T1, Protein deacetylase HDAC6 (Homo sapiens, UniProt Q9UBN7); assay: Inhibition of HDAC6 using Boc-Lys(Ac)-AMC as substrate incubated 30 mins before substrate addition measured after 30 mins post substrate addition by fluorescence assay
T1 sequence (Q9UBN7 whole entry): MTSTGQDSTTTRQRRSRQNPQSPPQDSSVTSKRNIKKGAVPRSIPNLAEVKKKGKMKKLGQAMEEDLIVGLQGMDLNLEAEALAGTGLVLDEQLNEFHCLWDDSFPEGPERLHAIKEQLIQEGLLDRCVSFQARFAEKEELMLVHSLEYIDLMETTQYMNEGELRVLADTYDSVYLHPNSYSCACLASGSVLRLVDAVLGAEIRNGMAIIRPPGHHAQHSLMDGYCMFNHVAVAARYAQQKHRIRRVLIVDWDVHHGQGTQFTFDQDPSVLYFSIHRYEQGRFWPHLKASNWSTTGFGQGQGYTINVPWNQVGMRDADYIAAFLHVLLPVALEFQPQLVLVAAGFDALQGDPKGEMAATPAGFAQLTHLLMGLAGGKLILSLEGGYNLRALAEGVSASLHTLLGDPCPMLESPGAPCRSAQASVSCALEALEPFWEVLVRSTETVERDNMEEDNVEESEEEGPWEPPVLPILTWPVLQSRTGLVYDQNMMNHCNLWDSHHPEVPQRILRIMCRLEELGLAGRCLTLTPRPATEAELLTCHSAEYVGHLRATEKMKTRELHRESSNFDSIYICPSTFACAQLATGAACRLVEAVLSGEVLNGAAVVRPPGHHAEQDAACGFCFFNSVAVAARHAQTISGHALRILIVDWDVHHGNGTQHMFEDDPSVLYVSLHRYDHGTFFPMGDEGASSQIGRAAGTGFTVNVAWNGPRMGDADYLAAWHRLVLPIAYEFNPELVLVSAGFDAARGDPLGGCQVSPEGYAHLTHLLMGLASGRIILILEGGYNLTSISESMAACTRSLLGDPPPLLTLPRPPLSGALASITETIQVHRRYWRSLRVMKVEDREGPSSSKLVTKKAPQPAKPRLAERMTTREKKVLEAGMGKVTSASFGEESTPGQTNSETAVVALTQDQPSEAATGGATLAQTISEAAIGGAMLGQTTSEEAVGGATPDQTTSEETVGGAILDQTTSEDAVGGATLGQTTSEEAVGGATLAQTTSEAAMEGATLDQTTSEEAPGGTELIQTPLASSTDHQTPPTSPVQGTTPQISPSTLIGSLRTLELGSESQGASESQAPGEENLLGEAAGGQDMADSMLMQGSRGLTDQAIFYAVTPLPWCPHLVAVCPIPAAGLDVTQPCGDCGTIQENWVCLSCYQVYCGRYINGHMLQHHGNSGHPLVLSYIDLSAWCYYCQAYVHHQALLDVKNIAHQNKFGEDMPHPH

Histone deacetylase 8 = target: T2, Histone deacetylase 8 (Homo sapiens, UniProt Q9BY41); assay: Inhibition of human HDAC8 using Boc-Lys(TFA)-AMC as substrate incubated 30 mins before substrate addition measured after 30 mins post substrate addition by fluorescence assay
T2 sequence (Q9BY41 whole entry): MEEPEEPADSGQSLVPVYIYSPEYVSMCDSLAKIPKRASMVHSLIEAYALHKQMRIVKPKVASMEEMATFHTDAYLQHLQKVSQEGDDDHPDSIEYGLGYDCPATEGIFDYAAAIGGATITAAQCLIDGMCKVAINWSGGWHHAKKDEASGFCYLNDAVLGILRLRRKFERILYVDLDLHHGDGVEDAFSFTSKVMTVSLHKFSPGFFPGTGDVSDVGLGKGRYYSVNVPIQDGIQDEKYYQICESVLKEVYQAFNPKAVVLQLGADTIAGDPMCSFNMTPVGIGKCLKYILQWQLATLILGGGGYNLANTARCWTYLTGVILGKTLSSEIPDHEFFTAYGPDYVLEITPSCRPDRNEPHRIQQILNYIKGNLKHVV

Histone deacetylase 1 = Histone deacetylase 1 (Homo sapiens, UniProt Q13547); assay: Inhibition of HDAC1 using KI-177 as substrate incubated 30 mins before substrate addition measured after 30 mins post substrate addition by fluorescence assay
[3] = target: T3, Histone deacetylase (Homo sapiens) (UniProt Q13547+O15379+Q9UBN7+Q92769+Q9UQL6+Q8WUI4+Q9BY41+Q96DB2+P56524+Q9UKV0+Q969S8); assay: Inhibition of HDAC in human prostate cancer cells assessed as induction of hyperacetylation of histone H3 after 16 hrs by SDS-PAGE and Western blot analysis; format: cell-based; details: Cancer cell lines
Summary of the method: (§2)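 Cells exposed to inhibitor at […] for 16 h. Whole-cell lysates made in ice-cold Tris pH 7.4 buffer with Triton X-100, protease and phosphatase inhibitors, run on 13% SDS-PAGE gels. Western blot for acetylated histone H3 (polyclonal) or acetylated alpha-tubulin (monoclonal), beta-actin as loading control, HRP secondary, ECL detection.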

[4] = target: T3, Histone deacetylase (Homo sapiens); assay: Inhibition of HDAC in human prostate cancer cells assessed as induction of hyperacetylation of alpha-tubulin after 16 hrs by SDS-PAGE and Western blot analysis; format: cell-based; details: Cancer cell lines; summary of the method: as §2

Sequence of Histone deacetylase 4 (P56524 whole entry): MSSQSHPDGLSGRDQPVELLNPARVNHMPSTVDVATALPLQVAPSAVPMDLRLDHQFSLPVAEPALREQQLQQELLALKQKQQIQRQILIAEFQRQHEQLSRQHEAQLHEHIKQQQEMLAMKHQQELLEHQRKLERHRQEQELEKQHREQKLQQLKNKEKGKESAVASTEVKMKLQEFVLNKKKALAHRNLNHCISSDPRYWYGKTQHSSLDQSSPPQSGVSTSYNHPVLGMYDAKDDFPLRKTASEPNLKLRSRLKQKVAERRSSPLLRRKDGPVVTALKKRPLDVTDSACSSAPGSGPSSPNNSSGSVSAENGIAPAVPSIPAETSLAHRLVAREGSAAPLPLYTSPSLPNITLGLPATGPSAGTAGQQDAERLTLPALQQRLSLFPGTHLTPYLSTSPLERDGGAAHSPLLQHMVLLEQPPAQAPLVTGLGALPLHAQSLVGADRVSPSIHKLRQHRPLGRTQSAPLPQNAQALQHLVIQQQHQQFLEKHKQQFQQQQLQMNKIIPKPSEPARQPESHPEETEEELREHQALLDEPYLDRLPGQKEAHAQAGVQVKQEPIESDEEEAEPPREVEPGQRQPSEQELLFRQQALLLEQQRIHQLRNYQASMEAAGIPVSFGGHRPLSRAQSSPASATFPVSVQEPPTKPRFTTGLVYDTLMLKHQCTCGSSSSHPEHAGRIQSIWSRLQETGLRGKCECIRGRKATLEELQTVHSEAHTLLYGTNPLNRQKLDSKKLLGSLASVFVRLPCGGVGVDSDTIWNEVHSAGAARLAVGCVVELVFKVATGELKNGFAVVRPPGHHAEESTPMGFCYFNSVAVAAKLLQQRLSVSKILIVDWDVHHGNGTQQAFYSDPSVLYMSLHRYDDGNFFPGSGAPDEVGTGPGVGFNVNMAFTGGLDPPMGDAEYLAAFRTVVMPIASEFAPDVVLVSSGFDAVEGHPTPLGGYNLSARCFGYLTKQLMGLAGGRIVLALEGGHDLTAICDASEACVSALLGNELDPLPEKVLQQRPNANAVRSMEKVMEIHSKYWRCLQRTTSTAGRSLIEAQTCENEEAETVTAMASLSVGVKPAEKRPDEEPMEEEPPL
Sequence of Histone deacetylase 1 (Q13547 whole entry): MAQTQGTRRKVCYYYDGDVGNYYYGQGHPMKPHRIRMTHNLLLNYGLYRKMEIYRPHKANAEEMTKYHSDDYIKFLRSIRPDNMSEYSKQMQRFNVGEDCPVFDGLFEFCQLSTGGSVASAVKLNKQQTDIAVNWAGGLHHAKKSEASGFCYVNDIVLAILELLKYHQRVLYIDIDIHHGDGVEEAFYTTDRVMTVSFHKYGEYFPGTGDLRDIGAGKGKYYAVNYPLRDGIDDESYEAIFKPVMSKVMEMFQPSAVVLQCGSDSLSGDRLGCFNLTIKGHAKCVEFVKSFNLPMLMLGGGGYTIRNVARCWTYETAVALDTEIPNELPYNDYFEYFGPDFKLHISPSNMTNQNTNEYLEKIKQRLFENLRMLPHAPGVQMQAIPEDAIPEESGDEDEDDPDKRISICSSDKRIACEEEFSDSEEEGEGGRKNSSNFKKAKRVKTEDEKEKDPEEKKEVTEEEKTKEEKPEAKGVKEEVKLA

GI50 (PC-3; Homo sapiens, PC-3, 48 h) | IC50 (Histone deacetylase) | GI50 (A549; Homo sapiens, A549, 48 h) | IC50 (Histone deacetylase 4) | IC50 [2] | IC50 (Histone deacetylase 8) | IC50 (Histone deacetylase 1) | GI50 (PC-3) | GI50 (A549) | inhibition [3] | inhibition [4] | Structure (SMILES) | GI50 ([1]; Homo sapiens, Hep3B, 48 h) | GI50 [1]
14.4 µM | 0.4263 µM | 10 µM |  |  |  |  |  |  |  |  | CC(C)CCc1c(OCCCCC(=O)NO)ccc(CCC(=O)NO)c1O | 14.1 µM | 
2.52 µM | 0.2099 µM | 5.41 µM |  |  |  |  |  |  |  |  | CC(C)CCc1c(OCCCCCC(=O)NO)ccc(CCC(=O)NO)c1O | 1.98 µM | 
1.73 µM | 0.0289 µM | 2.67 µM | > 10 µM | 0.0142 µM | 0.279 µM | 0.0415 µM |  |  |  |  | CC(C)CCc1c(OCCCCCCCC(=O)NO)ccc(CCC(=O)NO)c1O | 1.27 µM | 
> 30 µM | 0.4255 µM | > 30 µM |  |  |  |  |  |  |  |  | CC(C)CCc1c(OCCCCCC(=O)NO)ccc2c1OC(=O)CC2 | > 30 µM | 
 | 0.0222 µM | 0.66 µM | > 10 µM | 0.0152 µM | 0.553 µM | 0.0323 µM |  |  | Dose-dependent effect | Dose-dependent effect | CC(C)CCc1c(OCCCCCCC(=O)NO)ccc2ccc(=O)oc12 | 0.75 µM | 
4.73 µM | 0.0246 µM | 6.16 µM | > 10 µM | 0.0159 µM | 0.268 µM | 0.0429 µM |  |  | inactive | inactive | CC(C)CCc1c(OCCCCCCC(=O)NO)ccc(CCC(=O)NO)c1O | 4.72 µM | 
 | 0.1282 µM | 0.87 µM |  |  |  |  |  |  |  |  | CC(C)CCc1c(OCCCCCC(=O)NO)ccc2ccc(=O)oc12 | 0.8 µM | 

Second part, the molecule before the results:

Structure (SMILES) | GI50 (PC-3; Homo sapiens, PC-3, 48 h) | IC50 (Histone deacetylase) | GI50 (A549; Homo sapiens, A549, 48 h) | IC50 (Histone deacetylase 4) | IC50 [2] | IC50 (Histone deacetylase 8) | IC50 (Histone deacetylase 1) | GI50 (PC-3) | GI50 (A549) | inhibition [3] | inhibition [4] | GI50 ([1]; Homo sapiens, Hep3B, 48 h) | GI50 [1]
CC(C)CCc1c(OCCCCCCC(=O)NO)ccc2c1OC(=O)CC2 | > 30 µM | 0.0237 µM | > 30 µM | > 10 µM | 0.04 µM | 1.08 µM | 0.0527 µM |  |  |  |  | > 30 µM | 
CC(C)CCc1c(OCCCCCCCC(=O)NO)ccc2ccc(=O)oc12 |  | 0.039 µM | 2.19 µM |  |  |  |  |  |  |  |  | 3.58 µM | 
O=C(CCCCCCC(=O)Nc1ccccc1)NO [VORINOSTAT] |  |  |  |  |  |  |  | 1.02 µM | 0.79 µM |  |  |  | 1.21 µM
CC(C)CCc1c(OCCCCC(=O)NO)ccc2ccc(=O)oc12 | 1.94 µM | 0.5232 µM | 2.76 µM |  |  |  |  |  |  |  |  | 1.31 µM | 
CC(C)CCc1c(OCCCCC(=O)NO)ccc2c1OC(=O)CC2 | > 30 µM | 0.7116 µM | > 30 µM |  |  |  |  |  |  |  |  | > 30 µM | 
CC(C)CCc1c(OCCCCCCCC(=O)NO)ccc2c1OC(=O)CC2 | > 30 µM | 0.1117 µM | > 30 µM |  |  |  |  |  |  |  |  | > 30 µM | 

— ChEMBL document CHEMBL1821635, “Synthesis and evaluation of aliphatic-chain hydroxamates capped with osthole derivatives as histone deacetylase inhibitors” (Eur J Med Chem, 2011)
